Experimental findings from ChEMBL document CHEMBL4330087, “Synthesis, antimicrobial activity, attenuation of aminoglycoside resistance in MRSA, and ribosomal A-site binding of pyrene-neomycin conjugates” (Eur J Med Chem, 2019) are described below.

Broadly, the MIC is the lowest concentration that inhibits growth of the organism. What is called IC50 is the concentration that inhibits the measured activity by half.

The test system of data set [1] is Escherichia coli. Description: Antibacterial activity against multidrug-resistant Escherichia coli H4H after 15 to 20 hrs by CLSI protocol based microdilution assay. Format: functional. An outline of the steps:
(§1)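 CLSI broth microdilution on exponential-phase bacteria at ~3×10^5 cells/mL in cation-adjusted Mueller-Hinton broth. Serial 2-fold dilutions gave final concentrations of 50 to 0.78 μM; compound stocks were 10× in 10% DMSO. Incubated at 37 °C for 15-20 h, growth read at A595. Percent inhibition averaged over triplicates; MIC in μM.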

The test system of data set [2] is Ribosomal RNA A-site. Description: Displacement of F-NEO from Escherichia coli rRNA-A site after 10 to 20 mins by fluorescence assay. The format is nucleic-acid assay. Summed up:
(§2)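 A 100 nM F-NEO:A-site RNA complex in 10 mM HEPES, 50 mM NaCl, 0.04 mM EDTA, pH 7.0 was titrated with 2-fold dilutions of ligand from 20 to 0.009 μM, or from 60 or 40 μM for weaker ligands. Incubated 10-20 min at room temperature, fluorescence read at ex 485/em 525 nm. IC50 from dose-response curve fit.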

In data set [3] the test system is Staphylococcus aureus. Description: Antibacterial activity against NEO-sensitive Staphylococcus aureus C1 after 15 to 20 hrs by CLSI protocol based microdilution assay. The format is functional. Summed up: (§3)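 CLSI broth microdilution MIC in triplicate on exponential-phase cells, ~3×10^5 cells per mL in cation-adjusted Mueller-Hinton broth. Compound was added from 10× stocks in 10% DMSO as serial 2-fold dilutions, final 50 to 0.78 μM. Plates were incubated at 37 °C, humidified, 15-20 h. Growth was read as absorbance at 595 nm, and percent inhibition was averaged over triplicates.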
Background: Dilution methods test growth across graded concentrations, often in twofold steps.

Data set [4] relates to Escherichia coli. Description: Antibacterial activity against NEO-sensitive Escherichia coli ATCC 25922 after 15 to 20 hrs by CLSI protocol based microdilution assay. The format is functional. Summed up:
as §1

Data set [5] concerns Staphylococcus aureus. Description: Antibacterial activity against NEO-sensitive Staphylococcus aureus NRS77 after 15 to 20 hrs by CLSI protocol based microdilution assay. Format: functional. Summed up: as §3
Data set [6] deals with Staphylococcus aureus. Description: Antibacterial activity against methicillin-resistant Staphylococcus aureus M0602 after 15 to 20 hrs by CLSI protocol based microdilution assay. The format is functional. Summed up:
as §1

Data set [7] concerns the target Ribosomal RNA A-site. Description: Displacement of F-NEO from human cytosolic rRNA-A site after 10 to 20 mins by fluorescence assay. The format is nucleic-acid assay. An outline of the steps:
as §2

In data set [8] the test system is Staphylococcus epidermidis. Description: Antibacterial activity against NEO-sensitive Staphylococcus epidermidis 12384 after 15 to 20 hrs by CLSI protocol based microdilution assay. The format is functional. Summed up: as §1
For data set [9], the system named is Staphylococcus aureus. Description: Antibacterial activity against NEO-sensitive Staphylococcus aureus 25923 after 15 to 20 hrs by CLSI protocol based microdilution assay. Format: functional. An outline of the steps:
as §1

Data set [10] has as its system Ribosomal RNA A-site. Description: Binding affinity to rRNA-A site in human MDA-MB-231 cells assessed as inhibition of protein translation. Format: cell-based.
Data set [11] concerns Staphylococcus aureus. Description: Antibacterial activity against NEO-sensitive Staphylococcus aureus harboring NorA mutant after 15 to 20 hrs by CLSI protocol based microdilution assay. The format is functional. An outline of the steps:
as §1

In the next data set the test system is Streptococcus pyogenes. Description: Antibacterial activity against NEO-resistant Streptococcus pyogenes C203 after 15 to 20 hrs by CLSI protocol based microdilution assay. The format is functional. An outline of the steps:
as §1

Another data set deals with Bacillus anthracis. Description: Antibacterial activity against NEO-sensitive Bacillus anthracis BA852 after 15 to 20 hrs by CLSI protocol based microdilution assay. Format: functional. An outline of the steps:
as §1

Data set [12] deals with Staphylococcus aureus. Description: Antibacterial activity against methicillin-resistant Staphylococcus aureus A960649 after 15 to 20 hrs by CLSI protocol based microdilution assay. The format is functional. Summed up:
as §1

Data set [13] deals with Escherichia coli. Description: Antibacterial activity against NEO-sensitive Escherichia coli harboring TolC mutant after 15 to 20 hrs by CLSI protocol based microdilution assay. Format: functional. Summed up: as §1
Data set [14] concerns Staphylococcus aureus. Description: Antibacterial activity against NEO-sensitive Staphylococcus aureus 6538 after 15 to 20 hrs by CLSI protocol based microdilution assay. Format: functional. Summed up: as §3
Data set [15] can be described thus: Toxicity in Caenorhabditis elegans infected with methicillin-resistant Staphylococcus aureus assessed as effect on nematode larvae viability by measuring decrease in formazan production at 3.13 to 1.56 uM after 24 hrs by MTT assay. (In general: Tetrazolium dyes change colour on reduction, which living cells bring about.)
Data set [16] relates to Staphylococcus aureus. Description: Antibacterial activity against NEO-sensitive Staphylococcus aureus C2 after 15 to 20 hrs by CLSI protocol based microdilution assay. The format is functional. Summed up:
as §3

The subject of data set [17] is Staphylococcus aureus. Description: Antibacterial activity against methicillin-resistant Staphylococcus aureus SU-5 after 15 to 20 hrs by CLSI protocol based microdilution assay. Format: functional. Summed up: as §1
The nature of data set [18]: Toxicity in Caenorhabditis elegans infected with methicillin-resistant Staphylococcus aureus assessed as effect on nematode larvae viability by measuring decrease in formazan production at 6.25 to 50 uM after 24 hrs by MTT assay relative to control.
For data set [19], the system named is Staphylococcus aureus. Description: Antibacterial activity against methicillin-resistant Staphylococcus aureus 33591 after 15 to 20 hrs by CLSI protocol based microdilution assay. The format is functional. Summed up:
as §1

Data set [20] relates to Mycolicibacterium smegmatis. Description: Antibacterial activity against NEO-sensitive Mycobacterium smegmatis after 15 to 20 hrs by CLSI protocol based microdilution assay. Format: functional. An outline of the steps: as §1

≈ marks a conversion by molar mass, not a printed value. Calls of active or inactive are those of the source. The rule behind the calls is not given here.

`NC[C@@H]1O[C@H](O[C@H]2[C@@H](O)[C@H](O[C@@H]3[C@@H](O)[C@H](N)C[C@H](N)[C@H]3O[C@H]3O[C@H](CN)[C@@H](O)[C@H](O)[C@H]3N)O[C@@H]2CO)[C@H](N)[C@@H](O)[C@@H]1O` [FRAMYCETIN]: the MIC against Escherichia coli [1] was 400 µM (≈ 246 µg/mL); against Staphylococcus aureus [3] it was 3.2 µM (≈ 1.97 µg/mL); against Escherichia coli [4], 3.13 µM (≈ 1.92 µg/mL); against Staphylococcus aureus [5], 1.6 µM (≈ 0.983 µg/mL); in the data set on Staphylococcus aureus [6], > 400 µM; in [8], 1.56 µM (≈ 0.959 µg/mL). The MIC with Staphylococcus aureus [9] was 1.56 µM (≈ 0.959 µg/mL); against Staphylococcus aureus [11], 1.56 µM (≈ 0.959 µg/mL); in the data set with Bacillus anthracis it was 1.56 µM (≈ 0.959 µg/mL); with Staphylococcus aureus [12], 100 µM (≈ 61.5 µg/mL); with Escherichia coli [13], 1.56 µM (≈ 0.959 µg/mL); in the data set with Staphylococcus aureus [14] it was 3.2 µM (≈ 1.97 µg/mL). For the same molecule, the MIC against Staphylococcus aureus [16] is 6.3 µM (≈ 3.87 µg/mL); in the data set with Staphylococcus aureus [17] it was 200 to 400 µM (≈ 123 to 246 µg/mL); in the data set on Staphylococcus aureus [19] it was 400 µM (≈ 246 µg/mL); in data set [20] it was 0.78 µM (≈ 0.479 µg/mL). Moreover, the IC50 in the data set with Ribosomal RNA A-site [2] was determined as 87 nM; on Ribosomal RNA A-site [7], 76 nM; in the data set on Ribosomal RNA A-site [10], 139 nM. For the same molecule, in the data set with Streptococcus pyogenes, the MIC entry was “inactive”. Moreover, the Activity result in [15] is “Non-Toxic”; in data set [18], 50 to 75%.
